From ChEMBL document CHEMBL3286182, “4-aminoquinolone piperidine amides: noncovalent inhibitors of DprE1 with long residence time and potent antimycobacterial activity” (J Med Chem, 2014)
In brackets after ≈: the same amount, converted by molar mass. Activity calls are given as the source filed them. The rule behind the calls is not given here.

Key:
[1] = Octanol-water partition coefficient, log D of the compound by shake-flask method; format: physicochemical
[2] = Solubility of the compound in 0.1 M phosphate buffer at pH 7.4 after 24 hrs by UV and MS analysis; format: physicochemical
Cytochrome P450 1A2 = biological target: T1, Cytochrome P450 1A2 (Homo sapiens, UniProt P05177); test: Inhibition of CYP1A2 (unknown origin); format: ADME
T1 sequence (P05177 whole entry): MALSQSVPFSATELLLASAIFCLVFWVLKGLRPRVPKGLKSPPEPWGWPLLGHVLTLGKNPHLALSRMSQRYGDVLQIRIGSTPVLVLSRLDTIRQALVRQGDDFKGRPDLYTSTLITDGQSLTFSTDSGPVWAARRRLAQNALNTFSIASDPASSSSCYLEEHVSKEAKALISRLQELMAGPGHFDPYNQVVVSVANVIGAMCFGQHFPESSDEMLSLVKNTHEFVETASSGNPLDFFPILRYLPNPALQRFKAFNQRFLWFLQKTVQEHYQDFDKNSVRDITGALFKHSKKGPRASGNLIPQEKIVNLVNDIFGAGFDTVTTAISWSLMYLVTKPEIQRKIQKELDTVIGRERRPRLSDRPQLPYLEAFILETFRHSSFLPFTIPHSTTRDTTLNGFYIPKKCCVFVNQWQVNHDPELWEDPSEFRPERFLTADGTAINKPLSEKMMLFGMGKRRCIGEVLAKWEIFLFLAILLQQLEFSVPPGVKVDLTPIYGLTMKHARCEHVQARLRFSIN
Outline: (§1)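 CYP inhibition IC50 measured on isoforms CYP3A4, CYP2D6, CYP2C9, CYP2C19 and CYP1A2.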

Cytochrome P450 2C9 = Cytochrome P450 2C9 (Homo sapiens, UniProt P11712); test: Inhibition of CYP2C9 (unknown origin); format: ADME; outline: as §1
Chain of Cytochrome P450 2C9 (P11712 whole entry): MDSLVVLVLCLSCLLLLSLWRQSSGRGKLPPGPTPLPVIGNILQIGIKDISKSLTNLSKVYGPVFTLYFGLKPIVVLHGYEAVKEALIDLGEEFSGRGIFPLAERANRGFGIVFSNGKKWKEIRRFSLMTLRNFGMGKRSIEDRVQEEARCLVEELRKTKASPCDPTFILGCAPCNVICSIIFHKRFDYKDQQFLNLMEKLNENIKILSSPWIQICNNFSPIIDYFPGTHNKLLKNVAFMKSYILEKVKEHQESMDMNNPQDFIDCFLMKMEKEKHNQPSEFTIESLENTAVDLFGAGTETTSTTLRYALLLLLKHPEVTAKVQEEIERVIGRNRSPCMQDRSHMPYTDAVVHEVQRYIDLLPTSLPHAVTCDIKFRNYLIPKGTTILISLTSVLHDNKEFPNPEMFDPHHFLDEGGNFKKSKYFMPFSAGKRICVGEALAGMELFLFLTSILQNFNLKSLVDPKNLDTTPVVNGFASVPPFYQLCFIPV

[3] = Inhibition of Mycobacterium smegmatis recombinant DprE1 using farnesylphosphoryl-beta-D-ribofuranose as substrate assessed as conversion of amplex red to resorufin after 30 mins; parameters: species or system Mycolicibacterium smegmatis
Outline: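 Msm DprE1 (thioredoxin-6His fusion of Msm Rv3790) at 75 nM, preincubated 30 min with 10 μM FAD. Buffer: 50 mM glycylglycine pH 8.5, 200 mM potassium glutamate, 0.002% Brij-35, 2% DMSO, 25 °C. Started with 300 μM farnesylphosphoryl-β-D-ribofuranose, 0.01 mg/mL HRP and 50 μM Amplex Red.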

[4] = Permeability of the compound from apical to basolateral side in human Caco2 cells; format: ADME, cell-based; details: Caco-2, read-out: permeability
[5] = Cytotoxicity against human A549 cells after 72 hrs by resazurin based fluorescence assay; format: cell-based; details: read-out: MIC
Outline: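 Cytotoxicity read as MMIC, the MIC on the A549 cell line.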

[6] = Fraction unbound in human plasma at 20 uM after 18 hrs by equilibrium dialysis method; format: ADME, cell-free
Adenosine receptor A1 = biological target: T2, Adenosine receptor A1 (Homo sapiens, UniProt P30542); test: Inhibition of adenosine A1 receptor (unknown origin)
T2 sequence (P30542 whole entry): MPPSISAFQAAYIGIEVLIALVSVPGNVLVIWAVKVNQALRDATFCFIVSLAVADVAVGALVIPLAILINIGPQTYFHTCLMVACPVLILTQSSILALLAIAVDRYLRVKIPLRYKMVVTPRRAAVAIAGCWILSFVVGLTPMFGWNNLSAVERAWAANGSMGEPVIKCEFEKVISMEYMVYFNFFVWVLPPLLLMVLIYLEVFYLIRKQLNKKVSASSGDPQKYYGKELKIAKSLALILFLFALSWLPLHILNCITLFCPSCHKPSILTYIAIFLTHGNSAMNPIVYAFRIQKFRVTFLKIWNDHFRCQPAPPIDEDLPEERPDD
Outline: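 Secondary pharmacology panel of binding, enzyme and functional assays covering 24 molecular targets. Activity recorded as a defined Ki/IC50/EC50.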

[7] = biological target: Voltage-gated inwardly rectifying potassium channel KCNH2 (Homo sapiens, UniProt Q12809); test: Inhibition of human ERG by medium-throughput electrophysiology
Chain of Voltage-gated inwardly rectifying potassium channel KCNH2 (Q12809 whole entry): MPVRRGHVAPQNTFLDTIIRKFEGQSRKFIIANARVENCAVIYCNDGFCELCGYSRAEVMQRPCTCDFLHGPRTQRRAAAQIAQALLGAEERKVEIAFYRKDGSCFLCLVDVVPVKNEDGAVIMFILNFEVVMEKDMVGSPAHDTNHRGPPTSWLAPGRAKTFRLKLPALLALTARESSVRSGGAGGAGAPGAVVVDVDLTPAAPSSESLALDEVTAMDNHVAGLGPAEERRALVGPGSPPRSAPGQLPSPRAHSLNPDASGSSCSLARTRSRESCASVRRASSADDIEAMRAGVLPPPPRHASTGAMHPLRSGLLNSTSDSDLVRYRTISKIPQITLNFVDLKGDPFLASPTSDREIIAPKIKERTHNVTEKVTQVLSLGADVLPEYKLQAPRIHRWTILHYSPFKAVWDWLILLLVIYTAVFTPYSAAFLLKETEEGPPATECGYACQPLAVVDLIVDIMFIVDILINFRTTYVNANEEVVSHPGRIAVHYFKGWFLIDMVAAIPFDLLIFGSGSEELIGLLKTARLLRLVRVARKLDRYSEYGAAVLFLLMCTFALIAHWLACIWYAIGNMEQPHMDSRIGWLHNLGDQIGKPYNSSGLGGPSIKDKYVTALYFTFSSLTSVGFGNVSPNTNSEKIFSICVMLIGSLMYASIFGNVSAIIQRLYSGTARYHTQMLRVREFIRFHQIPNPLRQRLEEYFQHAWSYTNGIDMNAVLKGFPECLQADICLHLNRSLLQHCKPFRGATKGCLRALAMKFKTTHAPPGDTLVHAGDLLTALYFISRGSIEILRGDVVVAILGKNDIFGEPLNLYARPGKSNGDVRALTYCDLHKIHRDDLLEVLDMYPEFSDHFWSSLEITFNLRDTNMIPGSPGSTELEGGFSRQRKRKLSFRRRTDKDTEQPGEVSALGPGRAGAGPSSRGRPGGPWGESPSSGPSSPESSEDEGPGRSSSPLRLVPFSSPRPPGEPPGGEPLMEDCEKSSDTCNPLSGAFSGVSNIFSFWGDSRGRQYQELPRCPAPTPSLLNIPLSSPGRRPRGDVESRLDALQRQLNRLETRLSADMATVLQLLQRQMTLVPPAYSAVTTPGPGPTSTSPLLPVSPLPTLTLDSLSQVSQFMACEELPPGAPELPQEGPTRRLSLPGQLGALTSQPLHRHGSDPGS

[8] = Permeability of the compound from basolateral to apical side in human Caco2 cells; format: ADME, cell-based; details: Caco-2, read-out: permeability
Cytochrome P450 2D6 = Cytochrome P450 2D6 (Homo sapiens, UniProt P10635); test: Inhibition of CYP2D6 (unknown origin); format: ADME; outline: as §1
Chain of Cytochrome P450 2D6 (P10635 whole entry): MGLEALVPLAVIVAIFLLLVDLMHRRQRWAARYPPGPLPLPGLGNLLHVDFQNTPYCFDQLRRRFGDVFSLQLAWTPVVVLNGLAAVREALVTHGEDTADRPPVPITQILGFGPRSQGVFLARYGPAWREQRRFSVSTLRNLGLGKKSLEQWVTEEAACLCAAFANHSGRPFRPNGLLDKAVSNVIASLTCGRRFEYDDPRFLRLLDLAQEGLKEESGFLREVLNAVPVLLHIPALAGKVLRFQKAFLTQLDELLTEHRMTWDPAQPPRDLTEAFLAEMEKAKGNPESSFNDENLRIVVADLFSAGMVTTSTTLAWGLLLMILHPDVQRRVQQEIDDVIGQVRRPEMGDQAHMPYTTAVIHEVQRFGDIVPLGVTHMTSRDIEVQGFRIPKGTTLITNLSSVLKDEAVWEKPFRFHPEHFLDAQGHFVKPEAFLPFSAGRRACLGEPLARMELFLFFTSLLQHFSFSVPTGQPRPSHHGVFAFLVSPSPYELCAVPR

Cytochrome P450 2C19 = Cytochrome P450 2C19 (Homo sapiens, UniProt P33261); test: Inhibition of CYP2C19 (unknown origin); format: ADME; outline: as §1
Chain of Cytochrome P450 2C19 (P33261 whole entry): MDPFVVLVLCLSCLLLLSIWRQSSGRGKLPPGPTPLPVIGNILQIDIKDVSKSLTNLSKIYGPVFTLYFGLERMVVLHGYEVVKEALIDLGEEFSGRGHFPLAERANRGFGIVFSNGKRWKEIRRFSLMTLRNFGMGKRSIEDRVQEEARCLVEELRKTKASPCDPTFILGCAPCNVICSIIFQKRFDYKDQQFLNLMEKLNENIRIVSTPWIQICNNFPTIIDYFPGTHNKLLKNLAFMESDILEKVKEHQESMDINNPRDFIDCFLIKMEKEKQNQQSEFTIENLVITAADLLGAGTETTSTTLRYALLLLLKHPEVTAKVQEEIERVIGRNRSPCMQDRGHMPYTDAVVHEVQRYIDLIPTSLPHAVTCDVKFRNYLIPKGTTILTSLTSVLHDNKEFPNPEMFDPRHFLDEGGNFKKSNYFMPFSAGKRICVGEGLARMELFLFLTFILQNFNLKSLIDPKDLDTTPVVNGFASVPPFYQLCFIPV

Cytochrome P450 3A4 = Cytochrome P450 3A4 (Homo sapiens, UniProt P08684); test: Inhibition of CYP3A4 (unknown origin); format: ADME; outline: as §1
Chain of Cytochrome P450 3A4 (P08684 whole entry): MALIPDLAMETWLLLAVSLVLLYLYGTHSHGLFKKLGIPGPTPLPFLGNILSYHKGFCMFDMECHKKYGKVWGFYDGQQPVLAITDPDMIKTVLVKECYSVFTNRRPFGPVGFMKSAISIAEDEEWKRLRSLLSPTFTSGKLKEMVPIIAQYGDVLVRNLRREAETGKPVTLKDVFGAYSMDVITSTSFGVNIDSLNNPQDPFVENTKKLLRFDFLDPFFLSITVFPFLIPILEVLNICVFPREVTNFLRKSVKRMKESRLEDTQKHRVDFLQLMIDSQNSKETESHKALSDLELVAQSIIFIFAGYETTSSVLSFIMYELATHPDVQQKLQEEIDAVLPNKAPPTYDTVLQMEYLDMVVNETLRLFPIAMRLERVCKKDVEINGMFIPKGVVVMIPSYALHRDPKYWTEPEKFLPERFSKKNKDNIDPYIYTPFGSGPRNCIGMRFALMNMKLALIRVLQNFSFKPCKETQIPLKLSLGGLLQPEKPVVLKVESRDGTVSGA

[9] = Intrinsic clearance in human liver microsomes at 1 uM up to 30 mins by LC-MS/MS analysis; format: ADME; details: read-out: CLH
[10] = test system: Mycobacterium tuberculosis; test: Antimycobacterial activity against Mycobacterium tuberculosis H37Rv after 5 days by standard microdilution method; format: functional; details: 120 h
[11] = Intrinsic clearance in rat cryopreserved hepatocytes assessed per 10^6 cells at 1 uM up to 120 mins by LC-MS/MS analysis; format: ADME, cell-based, Hepatocyte; details: read-out: CLH
[12] = test system: Mycobacterium tuberculosis; test: Antimycobacterial activity against Mycobacterium tuberculosis over expressing TopA after 5 days by standard microdilution method; format: functional; details: 120 h
[13] = test system: Mycobacterium tuberculosis; test: Antimycobacterial activity against Mycobacterium tuberculosis over expressing DprE1 after 5 days by standard microdilution method; format: functional; details: 120 h
[14] = test system: Mycobacterium tuberculosis; test: Antimycobacterial activity against Mycobacterium tuberculosis over expressing InhA after 5 days by standard microdilution method; format: functional; details: 120 h
[15] = test system: Mycobacterium tuberculosis; test: Antimycobacterial activity against Mycobacterium tuberculosis over expressing PimA after 5 days by standard microdilution method; format: functional; details: 120 h
Haemophilus influenzae [16] = test: Antimicrobial activity against Haemophilus influenzae ARC158 at 100 uM; format: functional, organism-based
Outline: (§2)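 Nonmycobacterial panel of Candida albicans, Gram-negative and Gram-positive pathogens.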

Streptococcus pneumoniae = test: Antimicrobial activity against Streptococcus pneumoniae ARC548 at 100 uM; format: functional, organism-based; outline: as §2
Pseudomonas aeruginosa [17] = test: Antimicrobial activity against Pseudomonas aeruginosa ARC546 at 100 uM; format: functional, organism-based; outline: as §2
[18] = test system: Mycobacterium tuberculosis; test: Antimycobacterial activity against Mycobacterium tuberculosis H37Rv under hypoxic condition after 6 days by resazurin assay; format: functional
[19] = test system: Mycolicibacterium smegmatis; test: Antimicrobial activity against Mycobacterium smegmatis mc2155 at 100 uM; format: functional, organism-based; details: str. MC2 155
Escherichia coli [20] = test: Antimicrobial activity against Escherichia coli ARC523 at 100 uM; format: functional, organism-based; outline: as §2
Staphylococcus aureus = test: Antimicrobial activity against Staphylococcus aureus ARC517 at 100 uM; format: functional, organism-based; outline: as §2
Candida albicans = test: Antimicrobial activity against Candida albicans ARC527 at 100 uM; format: functional, organism-based; outline: as §2
Haemophilus influenzae [21] = test: Antimicrobial activity against Haemophilus influenzae ARC446 at 100 uM; format: functional, organism-based; outline: as §2
Klebsiella pneumoniae = test: Antimicrobial activity against Klebsiella pneumoniae ARC1865 at 100 uM; format: functional, organism-based; outline: as §2
Escherichia coli [22] = test: Antimicrobial activity against Escherichia coli ARC524 at 100 uM; format: functional, organism-based; outline: as §2
[23] = test system: Mycolicibacterium smegmatis; test: Antimicrobial activity against Mycobacterium smegmatis ATCC 607 at 100 uM; format: functional, organism-based
Pseudomonas aeruginosa [24] = test: Antimicrobial activity against Pseudomonas aeruginosa ARC545 at 100 uM; format: functional, organism-based; outline: as §2
[25] = test system: Mycolicibacterium smegmatis; test: Ratio of IC50 for Mycobacterium smegmatis DprE1 Y321H mutant to IC50 for Mycobacterium smegmatis recombinant wild type DprE1
Outline: (§3)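 Recombinant M. smegmatis DprE1 (thioredoxin-6His fusion), wild type or Y321H, 75 nM. Enzyme was preincubated 30 min in FAD assay mix: 50 mM glycylglycine pH 8.5, 200 mM potassium glutamate, 10 μM FAD, 0.002% Brij-35, 2% DMSO. Reaction was started with 300 μM farnesylphosphoryl-β-D-ribofuranose, 0.01 mg/mL HRP and 50 μM amplex red at 25 °C.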

[26] = Inhibition of Mycobacterium smegmatis DprE1 Y321H mutant using farnesylphosphoryl-beta-D-ribofuranose as substrate assessed as conversion of amplex red to resorufin after 30 mins; parameters: species or system Mycolicibacterium smegmatis; outline: as §3

Question: Which results are given for `Cc1onc(C(=O)N2[C@@H]3CC[C@H]2C[C@@H](Nc2cc(=O)n(C)c4cc(F)c(F)cc24)C3)c1C`?
Answer: logD [1]: 2.8; solubility at 24 h [2]: 6 µM (≈ 2.65 µg/mL); INH (Cytochrome P450 1A2): > 30 µM; INH (Cytochrome P450 2C9): > 30 µM; IC50 [3]: 17 nM; Papp A→B [4]: 23 ×10⁻⁶ cm/s; MCC at 72 h [5]: > 50 µM; fraction unbound at 18 h, 20 µM [6]: 0.03; IC50 (Adenosine receptor A1): 8000 nM; IC50 [7]: 16000 nM; Papp B→A [8]: 13 ×10⁻⁶ cm/s; INH (Cytochrome P450 2D6): > 30 µM; INH (Cytochrome P450 2C19): > 30 µM; INH (Cytochrome P450 3A4): > 30 µM; microsomal CLint at 1 µM [9]: 107 µL/min/mg; MIC [10]: 0.12 µM (≈ 0.0531 µg/mL); hepatocyte CLint at 1 µM [11]: 56 µL/min/1e6 cells

Question: For `COc1c(N2C[C@@H]3CCCN[C@@H]3C2)c(F)cc2c(=O)c(C(=O)O)cn(C3CC3)c12` [MOXIFLOXACIN], which MIC [12] is on record?
Answer: 0.31 µM (≈ 0.124 µg/mL)

Question: What about the MIC [13] of the same molecule?
Answer: 0.08 µM (≈ 0.0321 µg/mL)

Question: And the MIC [14]?
Answer: 0.16 µM (≈ 0.0642 µg/mL)

Question: For `COc1nc2ccc(Br)cc2cc1[C@@H](c1ccccc1)[C@@](O)(CCN(C)C)c1cccc2ccccc12` [BEDAQUILINE], which MIC [12] is on record?
Answer: 0.8 µM (≈ 0.444 µg/mL)

Question: What about the MIC [13] of the same molecule?
Answer: 1.6 µM (≈ 0.889 µg/mL)

Question: And the MIC [10]?
Answer: 0.78 µM (≈ 0.433 µg/mL)

Question: What about the MIC [14] of the same molecule?
Answer: 1.6 µM (≈ 0.889 µg/mL)

Question: What about the MIC [15] of the same molecule?
Answer: 0.8 µM (≈ 0.444 µg/mL)

Question: Which results are given for `C[C@H]1COC2(CCN(c3nc(=O)c4cc(C(F)(F)F)cc([N+](=O)[O-])c4s3)CC2)O1` [BTZ-043]?
Answer: MIC [12]: 0.012 µM (≈ 0.00518 µg/mL); MIC [13]: 12.5 µM (≈ 5.39 µg/mL); MIC [10]: 0.003 µM (≈ 0.00129 µg/mL); MIC [14]: 0.003 µM (≈ 0.00129 µg/mL); MIC [15]: 0.003 µM (≈ 0.00129 µg/mL)

Question: With `Cc1c(C(=O)N2CCC(Nc3cc(=O)[nH]c4ccc(F)cc34)CC2)nnn1C` as the molecule, how does the Activity (Haemophilus influenzae [16]) read?
Answer: inactive

Question: What about the Activity (Streptococcus pneumoniae) of the same molecule?
Answer: inactive

Question: What about the Activity (Pseudomonas aeruginosa [17]) of the same molecule?
Answer: inactive

Question: What about the Activity [18] of the same molecule?
Answer: inactive

Question: What about the Activity [19] of the same molecule?
Answer: inactive

Question: And the Activity (Escherichia coli [20])?
Answer: inactive

Question: And the IC50 [3]?
Answer: 11 nM

Question: What about the Activity (Staphylococcus aureus) of the same molecule?
Answer: inactive

Question: What about the Activity (Candida albicans) of the same molecule?
Answer: inactive

Question: What about the Activity (Haemophilus influenzae [21]) of the same molecule?
Answer: inactive

Question: What about the Activity (Klebsiella pneumoniae) of the same molecule?
Answer: inactive

Question: What about the Activity (Escherichia coli [22]) of the same molecule?
Answer: inactive

Question: What about the Activity [23] of the same molecule?
Answer: inactive

Question: What about the Activity (Pseudomonas aeruginosa [24]) of the same molecule?
Answer: inactive

Question: And the MIC [10]?
Answer: 3.5 µM (≈ 1.35 µg/mL)

Question: Which fold change (FC) [25] does the source give for `C[C@H]1C[C@H](Nc2cc(=O)[nH]c3cc(F)c(F)cc23)CCN1C(=O)c1cnn(C)c1Cl` here?
Answer: 47

Question: And the IC50 [26]?
Answer: 1030 nM

Question: What about the MIC [13] of the same molecule?
Answer: 12.5 µM (≈ 5.45 µg/mL)

Question: What about the Activity [18] of the same molecule?
Answer: inactive

Question: What about the IC50 [3] of the same molecule?
Answer: 21 nM

Question: And the MIC [10]?
Answer: 0.39 µM (≈ 0.17 µg/mL)
